Assay results from ChEMBL document CHEMBL1156247, “Synthesis and anti-HIV-1 integrase activity of modified dinucleotides” (Eur J Med Chem, 2009).
Calls of active or inactive are those of the source. The rule behind the calls is not given here.

What was measured:
[1] = target: Human immunodeficiency virus type 1 integrase (Human immunodeficiency virus 1, UniProt Q7ZJM1); test: Inhibition of recombinant HIV1 integrase 3^-end processing and strand transfer activity after 1 hr
In short: (§1)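 Recombinant HIV-1 integrase (100 nM) with 12.5 nM 21-mer double-stranded DNA substrate in 10 mM HEPES pH 7.2, 1 mM DTT, 7.5 mM MgCl₂, 1 hr at 37 °C. Compound was titrated from 300 nM upward; an EDTA (10 mM) lane and a no-drug lane were included. 3′-processed and strand-transfer products were resolved on denaturing 18% acrylamide/urea gels.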

[2] = target: Human immunodeficiency virus type 1 integrase (Human immunodeficiency virus 1) (UniProt Q7ZJM1); test: Ratio of D-d-5^ CpA3^ IC50 to compound IC50 for recombinant HIV1 integrase 3^-end processing and strand transfer activity
[3] = target: Human immunodeficiency virus type 1 integrase (Human immunodeficiency virus 1) (UniProt Q7ZJM1); test: Inhibition of recombinant HIV1 integrase 3^-end processing and strand transfer activity at 300 uM to 300 nM after 1 hr by PAGE analysis; in short: as §1

Human immunodeficiency virus type 1 integrase, sequence (Q7ZJM1 whole entry): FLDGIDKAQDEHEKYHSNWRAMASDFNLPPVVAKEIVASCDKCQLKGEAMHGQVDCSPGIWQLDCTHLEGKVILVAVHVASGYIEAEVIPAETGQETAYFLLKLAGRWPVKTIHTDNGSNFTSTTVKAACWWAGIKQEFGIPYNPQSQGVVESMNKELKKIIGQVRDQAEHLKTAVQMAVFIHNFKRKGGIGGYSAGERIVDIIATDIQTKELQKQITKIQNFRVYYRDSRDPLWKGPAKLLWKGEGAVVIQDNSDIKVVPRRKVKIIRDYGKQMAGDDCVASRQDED
Human immunodeficiency virus type 1 integrase (Human immunodeficiency virus 1), sequence (Q7ZJM1 as listed by the source): as the sequence (Q7ZJM1 whole entry) above

Compound	IC50 [1] [µM]	Ratio IC50 [2]	Activity [3]
NCCCCNP(=O)(O[C@H]1C[C@H](n2ccc(N)nc2=O)O[C@@H]1CO)O[C@H]1C[C@H](n2cnc3c(N)ncnc32)O[C@@H]1CO (stereo not given in full)	100	3	–
NCCNc1ccn([C@H]2C[C@H](OP(=O)(O)OC[C@H]3O[C@@H](n4cnc5c(N)ncnc54)C[C@@H]3O)[C@@H](CO)O2)c(=O)n1	> 1000	–	–
N=C(N)NCCCCNP(=O)(OC[C@H]1O[C@@H](n2cnc3c(N)ncnc32)C[C@@H]1O)O[C@H]1C[C@H](n2ccc(N)nc2=O)O[C@@H]1CO (stereo not given in full)	≥ 340	–	–
NCCCCNP(=O)(OC[C@H]1O[C@@H](n2ccc(N)nc2=O)C[C@@H]1O)OC[C@H]1O[C@@H](n2cnc3c(N)ncnc32)C[C@@H]1O (stereo not given in full)	102	3	–
Nc1ccn([C@H]2C[C@H](O)[C@@H](COP(=O)(O)OC[C@H]3O[C@@H](n4cnc5c(N)ncnc54)C[C@@H]3O)O2)c(=O)n1	≥ 340	–	–
NCCCCNP(=O)(OC[C@H]1O[C@@H](n2cnc3c(N)ncnc32)C[C@@H]1O)O[C@H]1C[C@H](n2ccc(N)nc2=O)O[C@@H]1CO (stereo not given in full)	≥ 340	–	–
Nc1ccn([C@H]2C[C@H](O)[C@@H](COP(=O)(S)OC[C@H]3O[C@@H](n4cnc5c(N)ncnc54)C[C@@H]3O)O2)c(=O)n1 (stereo not given in full)	≥ 340	–	–
Nc1ccn([C@H]2C[C@H](OP(=O)(O)OC[C@H]3O[C@@H](n4cnc5c(N)ncnc54)C[C@@H]3O)[C@@H](CO)O2)c(=O)n1	340	–	–
N=C(N)NCCCCNP(=O)(OC[C@H]1O[C@@H](n2ccc(N)nc2=O)C[C@@H]1O)OC[C@H]1O[C@@H](n2cnc3c(N)ncnc32)C[C@@H]1O (stereo not given in full)	100	3	–
Nc1ccn([C@H]2C[C@H](OP(=O)(S)OC[C@H]3O[C@@H](n4cnc5c(N)ncnc54)C[C@@H]3O)[C@@H](CO)O2)c(=O)n1 (stereo not given in full)	≥ 340	–	–
Nc1ccn([C@@H]2C[C@@H](O)[C@H](COP(=O)(O)O[C@@H]3C[C@@H](n4cnc5c(N)ncnc54)O[C@H]3CO)O2)c(=O)n1	≥ 340	–	–
Nc1ccn([C@H]2C[C@H](OP(=O)(S)O[C@H]3C[C@H](n4cnc5c(N)ncnc54)O[C@@H]3CO)[C@@H](CO)O2)c(=O)n1 (stereo not given in full)	110	3	–
Nc1ccn([C@@H]2C[C@@H](OP(=O)(O)OC[C@@H]3O[C@H](n4cnc5c(N)ncnc54)C[C@H]3O)[C@H](CO)O2)c(=O)n1 (single isomer, unassigned)	≥ 340	–	–
Nc1ccn([C@H]2C[C@H](OP(=O)(O)O[C@H]3C[C@H](n4cnc5c(N)ncnc54)O[C@@H]3CO)[C@@H](CO)O2)c(=O)n1	≥ 340	–	–
N=C(N)NCCCCNP(=O)(O[C@H]1C[C@H](n2ccc(N)nc2=O)O[C@@H]1CO)O[C@H]1C[C@H](n2cnc3c(N)ncnc32)O[C@@H]1CO (stereo not given in full)	100	3	–

Continued, values first:

IC50 [1] [µM]	Ratio IC50 [2]	Activity [3]	Compound
> 100	–	–	COc1ccc2nc3cc(Cl)ccc3c(NCCCCCCSP(=O)(O)O[C@H]3C[C@H](n4cnc5c(N)ncnc54)O[C@@H]3COP(=O)(O)O[C@H]3C[C@H](n4ccc(N)nc4=O)O[C@@H]3COP(=O)(O)O)c2c1
13.4	–	–	Nc1ccn([C@H]2C[C@H](OP(=O)(O)OC[C@H]3O[C@@H](n4cnc5c(N)ncnc54)C[C@@H]3OP(=O)(O)O)[C@@H](COP(=O)(O)SCCCCCC(=O)Nc3ccc(N)c4c3C(=O)c3ccccc3C4=O)O2)c(=O)n1
> 340	–	–	N=C(N)NCCCCCNc1ccn([C@H]2C[C@H](OP(=O)(O)OC[C@H]3O[C@@H](n4cnc5c(N)ncnc54)C[C@@H]3O)[C@@H](CO)O2)c(=O)n1
30	–	–	Nc1ccn([C@H]2C[C@H](OP(=O)(O)OC[C@H]3O[C@@H](n4cnc5c(N)ncnc54)C[C@@H]3OP(=O)(O)O)[C@@H](COP(=O)(O)O[C@H]3C[C@H](OCCCc4ccc5c6cccc7cccc(c8cccc4c85)c76)O[C@@H]3CO)O2)c(=O)n1
> 1000	–	–	NCCCNc1ccn([C@H]2C[C@H](OP(=O)(O)OC[C@H]3O[C@@H](n4cnc5c(N)ncnc54)C[C@@H]3O)[C@@H](CO)O2)c(=O)n1
> 100	–	–	COc1ccc2nc3cc(Cl)ccc3c(NCCC[N+](C)(C)CCCSP(=O)(O)O[C@H]3C[C@H](n4cnc5c(N)ncnc54)O[C@@H]3COP(=O)([O-])O[C@H]3C[C@H](n4ccc(N)nc4=O)O[C@@H]3COP(=O)(O)O)c2c1
> 100	–	–	Nc1ccn([C@H]2C[C@H](OP(=O)(O)OC[C@H]3O[C@@H](n4cnc5c(N)ncnc54)C[C@@H]3OP(=O)(O)NCCCCCCCCCCCCO)[C@@H](COP(=O)(O)O)O2)c(=O)n1
> 100	–	–	COc1ccc2nc3cc(Cl)ccc3c(NCCC[N+](C)(C)CCCSP(=O)(O)OC[C@H]3O[C@@H](n4ccc(N)nc4=O)C[C@@H]3OP(=O)([O-])OC[C@H]3O[C@@H](n4cnc5c(N)ncnc54)C[C@@H]3OP(=O)(O)O)c2c1
> 100	–	–	NCCCCCCNP(=O)(O)O[C@H]1C[C@H](n2cnc3c(N)ncnc32)O[C@@H]1COP(=O)(O)O[C@H]1C[C@H](n2ccc(N)nc2=O)O[C@@H]1COP(=O)(O)O
13.2	–	Active	COc1ccc2nc3cc(Cl)ccc3c(NCCCCCCOP(=O)(O)OC[C@H]3O[C@@H](n4ccc(N)nc4=O)C[C@@H]3OP(=O)(O)OC[C@H]3O[C@@H](n4cnc5c(N)ncnc54)C[C@@H]3OP(=O)(O)O)c2c1
13.9	–	–	Nc1ccn([C@H]2C[C@H](OP(=O)(O)OC[C@H]3O[C@@H](n4cnc5c(N)ncnc54)C[C@@H]3OP(=O)(O)O)[C@@H](COP(=O)(O)SCCCCCC(=O)Nc3cccc4c3C(=O)c3ccccc3C4=O)O2)c(=O)n1
> 340	–	–	NCCCCCCNc1ccn([C@H]2C[C@H](OP(=O)(O)OC[C@H]3O[C@@H](n4cnc5c(N)ncnc54)C[C@@H]3O)[C@@H](CO)O2)c(=O)n1
–	–	Active	Nc1ccn([C@H]2C[C@H](OP(=O)(O)OC[C@H]3O[C@@H](n4cnc5c(N)ncnc54)C[C@@H]3OP(=O)(O)O)[C@@H](COP(=O)(O)OCCCCCCNC(=O)c3ccc4c(c3)C(=O)c3cc(C(=O)NCCCCCCO)ccc3C4=O)O2)c(=O)n1 (stereo in doubt; 29) [listing 1 of 2 here]
> 100	–	–	Nc1ccn([C@H]2C[C@H](OP(=O)(O)OC[C@H]3O[C@@H](n4cnc5c(N)ncnc54)C[C@@H]3OP(=O)(O)NCCCO)[C@@H](COP(=O)(O)O)O2)c(=O)n1
> 340	–	–	NCCCCCNc1ccn([C@H]2C[C@H](OP(=O)(O)OC[C@H]3O[C@@H](n4cnc5c(N)ncnc54)C[C@@H]3O)[C@@H](CO)O2)c(=O)n1
> 100	–	–	COc1ccc2nc3cc(Cl)ccc3c(NCCCCSP(=O)(O)O[C@H]3C[C@H](n4cnc5c(N)ncnc54)O[C@@H]3COP(=O)(O)O[C@H]3C[C@H](n4ccc(N)nc4=O)O[C@@H]3COP(=O)(O)O)c2c1
> 1000	–	–	NCCCCNc1ccn([C@H]2C[C@H](OP(=O)(O)OC[C@H]3O[C@@H](n4cnc5c(N)ncnc54)C[C@@H]3O)[C@@H](CO)O2)c(=O)n1
786	–	–	NCCN(CCN)CCCSP(=O)(O)OC[C@H]1O[C@@H](n2ccc(N)nc2=O)C[C@@H]1OP(=O)(O)OC[C@H]1O[C@@H](n2cnc3c(N)ncnc32)C[C@@H]1OP(=O)(O)O
1.8	–	Active	Nc1ccn([C@H]2C[C@H](OP(=O)(O)OC[C@H]3O[C@@H](n4cnc5c(N)ncnc54)C[C@@H]3OP(=O)(O)O)[C@@H](COP(=O)(O)OCCCCCCNCc3ccc4c5cccc6cccc(c7cccc3c74)c65)O2)c(=O)n1
21	–	–	Nc1ccn([C@H]2C[C@H](OP(=O)(O)OC[C@H]3O[C@@H](n4cnc5c(N)ncnc54)C[C@@H]3OP(=O)(O)O)[C@@H](COP(=O)(O)OCCCCCCNC(=O)c3ccc4c(c3)C(=O)c3cc(C(=O)NCCCCCCO)ccc3C4=O)O2)c(=O)n1 (stereo in doubt; 28)
> 340	–	–	N=C(N)NCCCCNc1ccn([C@H]2C[C@H](OP(=O)(O)OC[C@H]3O[C@@H](n4cnc5c(N)ncnc54)C[C@@H]3O)[C@@H](CO)O2)c(=O)n1
65.5	–	–	Nc1ccn([C@H]2C[C@H](OP(=O)(O)OC[C@H]3O[C@@H](n4cnc5c(N)ncnc54)C[C@@H]3OP(=O)(O)O)[C@@H](COP(=O)(O)OCCCCCCNC(=O)c3ccc4c(c3)C(=O)c3cc(C(=O)NCCCCCCO)ccc3C4=O)O2)c(=O)n1 (stereo in doubt; 29) [listing 2 of 2 here]
> 340	–	–	N=C(N)NCCCCCCNc1ccn([C@H]2C[C@H](OP(=O)(O)OC[C@H]3O[C@@H](n4cnc5c(N)ncnc54)C[C@@H]3O)[C@@H](CO)O2)c(=O)n1
